What was measured:
Adenosine receptor A1 [1] = biological target: T1, Adenosine receptor A1 (Bos taurus, UniProt P28190); assay: Intrinsic activity towards Adenosine A1 receptor as displacement of [3H]DPCPX from bovine cortical membranes without GTP
T1 sequence (P28190 whole entry): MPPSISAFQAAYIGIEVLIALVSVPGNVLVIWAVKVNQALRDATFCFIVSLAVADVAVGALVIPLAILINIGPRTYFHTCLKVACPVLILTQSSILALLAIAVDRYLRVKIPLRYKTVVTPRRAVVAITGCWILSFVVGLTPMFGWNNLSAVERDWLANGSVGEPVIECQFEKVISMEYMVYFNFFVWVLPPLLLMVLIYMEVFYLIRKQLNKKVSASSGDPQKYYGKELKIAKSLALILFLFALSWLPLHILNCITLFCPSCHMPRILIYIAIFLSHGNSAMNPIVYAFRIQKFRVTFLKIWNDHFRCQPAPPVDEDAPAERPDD
Summary of the method: (§1)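 A1 binding in bovine cortical membranes with [3H]DPCPX as radioligand. Run with 1 mM GTP and without GTP, and the GTP shift was taken from comparing the two conditions. Compounds in DMSO, final ≤2%.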

Adenosine receptor A1 [2] = biological target: T1, Adenosine receptor A1; assay: Intrinsic activity towards Adenosine A1 receptor as displacement of [3H]DPCPX from bovine cortical membranes with 1 mM GTP; summary of the method: as §1
[3] = test system: Adenosine receptor A2a (Bos taurus); assay: Displacement of [3H]-CGS- 21680 from adenosine A2a receptor in bovine striatal membrane at 10 uM.; conditions: Striatum
Adenosine receptor A1 [4] = biological target: T1, Adenosine receptor A1; assay: Displacement of [3H]CHA from adenosine A1 receptors was determined in bovine cortical membranes; type: cell membranes
Summary of the method: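 A1 affinity measured by displacement of [3H]CHA (31 Ci/mmol) from bovine cortical membranes. Compounds in DMSO, final ≤2%. At least six concentrations spanning 3 orders of magnitude were used. Ki is the mean ± SEM of four separate assays, each run in triplicate.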

[5] = biological target: Adenosine receptor A2a (Bos taurus); assay: Displacement of [3H]-CGS- 21680 from adenosine A2a receptor of bovine striatal membrane
[6] = biological target: T2, Adenosine receptor A1 (Bos taurus) (UniProt P28190); assay: Displacement of [3H]CHA from adenosine A1 receptor in bovine cortical membrane at 10 uM; type: cell membranes
T2 sequence (whole entry): T1 sequence (P28190 whole entry)
Summary of the method: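 Competition against [3H]CHA (31 Ci/mmol) for A1 sites in bovine cortical membranes. Compounds dissolved in DMSO, final DMSO ≤2%.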

[7] = test system: Adenosine receptor A3 (Bos taurus); assay: Displacement of [125 I]AB-MECA from adenosine A3 receptor in bovine cortical membranes at 1 uM
[8] = biological target: T2, Adenosine receptor A1 (Bos taurus); assay: GTP shift for Adenosine A1 receptor; type: functional; summary of the method: as §1
Adenosine receptor A1 [9] = biological target: T1, Adenosine receptor A1; assay: Intrinsic activity towards Adenosine A1 receptor using [3H]DPCPX from bovine cortical membranes without GTP; summary of the method: as §1

Q: Which results are given for `C[C@H](Cc1ccccc1)Nc1ncnc2c1ncn2[C@@H]1O[C@H](CO)[C@@H](O)[C@H]1O` [(R)-PIA]?
A: Ki (Adenosine receptor A1 [1]): 4.2 nM; Ki (Adenosine receptor A1 [2]): 19.9 nM

Q: For `Cc1nnc2nc3ccccc3n2c1O`, which inhibition [3] is on record?
A: Its inhibition is 39%.

Q: And the Ki (Adenosine receptor A1 [4])?
A: Its Ki is 3900 nM.

Q: Which Ki (Adenosine receptor A1 [4]) does the source give for `Oc1c(-c2cccs2)nnc2nc3ccccc3n12` here?
A: The Ki was 293 nM.

Q: `Oc1c(-c2ccsc2)nnc2nc3ccccc3n12` was tested. Which Ki [5] did it give?
A: The Ki was 5000 nM.

Q: What about the Ki (Adenosine receptor A1 [4]) of the same molecule?
A: The Ki was 119 nM.

Q: Which Ki [5] does the source give for `Oc1ccc(-c2nnc3nc4ccccc4n3c2O)cc1O` here?
A: Its Ki is 3500 nM.

Q: What about the Ki (Adenosine receptor A1 [4]) of the same molecule?
A: Its Ki is 470 nM.

Q: What does the source list for `Oc1c(-c2ccc(Cl)cc2)nnc2nc3ccccc3n12`?
A: inhibition [3]: 8%; inhibition [6]: 44%

Q: How did the Ki (Adenosine receptor A1 [1]) turn out when `O=c1c(-c2ccccc2)nnc2n(Cc3ccccc3)c3ccccc3n12` was run?
A: Its Ki is 240 nM.

Q: What about the Ki (Adenosine receptor A1 [2]) of the same molecule?
A: The Ki was 184 nM.

Q: What about the Ki (Adenosine receptor A1 [4]) of the same molecule?
A: The Ki was 274 nM.

Q: How did the Ki [5] turn out when `O=c1c(-c2ccco2)nnc2n(Cc3ccccc3)c3ccccc3n12` was run?
A: Its Ki is 1240 nM.

Q: What about the Ki (Adenosine receptor A1 [4]) of the same molecule?
A: The Ki was 990 nM.

Q: Which results are given for `Cn1c2ccccc2n2c(=O)c(-c3ccc(O)cc3)nnc12`?
A: inhibition [3]: 43%; Ki (Adenosine receptor A1 [4]): 206 nM

Q: For `Cn1c2ccccc2n2c(=O)c(-c3ccsc3)nnc12`, which inhibition [3] is on record?
A: The inhibition was 55%.

Q: And the Ki (Adenosine receptor A1 [4])?
A: The Ki was 78 nM.

Q: What does the source list for `Oc1cnnc2nc3ccccc3n12`?
A: inhibition [3]: 0%; inhibition [6]: 34%

Q: Which inhibition [3] does the source give for `COc1ccc(-c2nnc3n(C)c4ccccc4n3c2=O)cc1` here?
A: Its inhibition is 7%.

Q: And the Ki (Adenosine receptor A1 [4])?
A: The Ki was 2050 nM.

Q: `Cn1c2ccccc2n2c(=O)cnnc12` was tested. Which inhibition [3] did it give?
A: The inhibition was 8%.

Q: What about the inhibition [6] of the same molecule?
A: The inhibition was 0%.

Q: With `O=c1c(-c2ccc(O)cc2)nnc2n(Cc3ccccc3)c3ccccc3n12` as the molecule, how does the Ki (Adenosine receptor A1 [4]) read?
A: Its Ki is 344 nM.

Q: What does the source list for `O=c1c(-c2ccsc2)nnc2n(Cc3ccccc3)c3ccccc3n12`?
A: inhibition [3]: 60%; Ki (Adenosine receptor A1 [4]): 446 nM

Q: With `COc1ccc(-c2nnc3nc4ccccc4n3c2O)cc1OC` as the molecule, how does the inhibition [3] read?
A: The inhibition was 35%.

Q: And the Ki (Adenosine receptor A1 [4])?
A: Its Ki is 1780 nM.

Q: Which results are given for `Cn1c2ccccc2n2c(=O)c(-c3ccc(Cl)cc3)nnc12`?
A: inhibition [3]: 0%; inhibition [6]: 66%

Q: What does the source list for `Cn1c2ccccc2n2c(=O)c(-c3ccccc3)nnc12`?
A: inhibition [7]: 0%; Ki (Adenosine receptor A1 [1]): 93.1 nM; inhibition [3]: 25%; GTP shift [8]: 1.3; Ki (Adenosine receptor A1 [2]): 119 nM; Ki (Adenosine receptor A1 [4]): 63 nM

Q: With `Cn1c2ccccc2n2c(=O)c(-c3cccs3)nnc12` as the molecule, how does the inhibition [3] read?
A: Its inhibition is 19%.

Q: And the Ki (Adenosine receptor A1 [4])?
A: The Ki was 233 nM.

Q: What does the source list for `Cc1nnc2n(C)c3ccccc3n2c1=O`?
A: inhibition [3]: 0%; inhibition [6]: 46%

Q: With `O=c1c(-c2ccccc2)nnc2n(-c3ccccc3)c3ccccc3n12` as the molecule, how does the Ki (Adenosine receptor A1 [1]) read?
A: Its Ki is 24.7 nM.

Q: What about the Ki (Adenosine receptor A1 [2]) of the same molecule?
A: Its Ki is 25 nM.

Q: And the Ki (Adenosine receptor A1 [4])?
A: Its Ki is 18 nM.

Q: What does the source list for `Oc1c(-c2ccccc2)nnc2nc3ccccc3n12`?
A: Ki (Adenosine receptor A1 [9]): 141 nM; Ki (Adenosine receptor A1 [2]): 197 nM; Ki (Adenosine receptor A1 [4]): 85 nM

Q: For `Oc1ccc(-c2nnc3nc4ccccc4n3c2O)cc1`, which Ki (Adenosine receptor A1 [4]) is on record?
A: Its Ki is 249 nM.

Q: `Cn1c2ccccc2n2c(=O)c(-c3ccc(O)c(O)c3)nnc12` was tested. Which Ki (Adenosine receptor A1 [4]) did it give?
A: Its Ki is 459 nM.

Q: `O=c1c(-c2ccco2)nnc2n(-c3ccccc3)c3ccccc3n12` was tested. Which Ki (Adenosine receptor A1 [4]) did it give?
A: The Ki was 315 nM.

Q: With `COc1ccc(-c2nnc3nc4ccccc4n3c2O)cc1` as the molecule, how does the inhibition [3] read?
A: The inhibition was 16%.

Q: What about the inhibition [6] of the same molecule?
A: The inhibition was 30%.

Q: Which results are given for `COc1ccc(-c2nnc3n(C)c4ccccc4n3c2=O)cc1OC`?
A: inhibition [3]: 18%; inhibition [6]: 24%

Q: `Cn1c2ccccc2n2c(=O)c(-c3ccco3)nnc12` was tested. Which Ki [5] did it give?
A: Its Ki is 6300 nM.

Q: And the Ki (Adenosine receptor A1 [4])?
A: Its Ki is 813 nM.

Q: `Oc1c(-c2ccco2)nnc2nc3ccccc3n12` was tested. Which Ki (Adenosine receptor A1 [4]) did it give?
A: The Ki was 261 nM.

— ChEMBL document CHEMBL1134334, “3-Aryl[1,2,4]triazino[4,3-a]benzimidazol-4(10H)-ones: a new class of selective A1 adenosine receptor antagonists” (J Med Chem, 2001)
